Measurements published in ChEMBL document CHEMBL1157589, “Antifungal 3,5-disubstituted furanones: From 5-acyloxymethyl to 5-alkylidene derivatives” (Bioorg Med Chem, 2010).
pIC50: −log10 of the molar value. In brackets after ≈: the same amount, converted by molar mass.

Key:
Pichia kudriavzevii [1] = assay: Antifungal activity against Candida krusei E28 after 48 hrs by microdilution method; type: functional; details: E28, 48 h
How it was run: (§1)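 Yeasts held on Sabouraud dextrose agar. MIC by NCCLS M27-A broth microdilution in RPMI 1640 with L-glutamine, buffered with 0.165 M MOPS to pH 7.0. Compounds in DMSO (≤2% final), twofold dilutions 500–0.48. Final inoculum 5 × 10³ ± 0.2 cfu mL⁻¹. Incubated at 35 °C; absorbance at 540 nm read at 24 and 48 h. MIC is 80% growth inhibition versus control; run twice in duplicate.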

Lichtheimia corymbifera [2] = assay: Antifungal activity against Absidia corymbifera 272 after 24 hrs by microdilution method; type: functional; details: Lichtheimia corymbifera, 272, 24 h
How it was run: (§2)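 Filamentous strains held on Sabouraud dextrose agar. NCCLS M27-A broth microdilution in RPMI 1640 with L-glutamine and 0.165 M MOPS, pH 7.0. DMSO diluent ≤2% final; twofold dilutions 500–0.48. Inoculum 5 × 10³ ± 0.2 cfu mL⁻¹ final.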

Candida parapsilosis [3] = assay: Antifungal activity against Candida parapsilosis ATCC 22019 after 24 hrs by microdilution method; type: functional; details: Lodderomyces parapsilosis, ATCC 22019, 24 h; how it was run: as §1
Lichtheimia corymbifera [4] = assay: Antifungal activity against Absidia corymbifera 272 after 48 hrs by microdilution method; type: functional; details: Lichtheimia corymbifera, 272, 48 h; how it was run: as §2
[5] = system: Trichophyton mentagrophytes; assay: Antifungal activity against Trichophyton mentagrophytes 445 after 72 hrs by microdilution method; type: functional; details: Trichophyton mentagrophytes, 445, 72 h
How it was run: (§3)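 Dermatophyte held on Sabouraud dextrose agar. M27-A microdilution in MOPS-buffered (0.165 M, pH 7.0) RPMI 1640 with L-glutamine. DMSO ≤2% final; twofold dilutions 500–0.48. Inoculum 5 × 10³ ± 0.2 cfu mL⁻¹ final. Incubated at 35 °C; MIC read visually at 72 and 120 h as 80% inhibition of control growth; determined twice in duplicate.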

Candida albicans [6] = assay: Antifungal activity against Candida albicans ATCC 44859 after 48 hrs by microdilution method; type: functional; details: ATCC 44859, 48 h; how it was run: as §1
HL-60 = assay: Cytostatic activity against human HL60 cells after 72 hrs by XTT assay; type: functional, cell-based; details: hl-60
How it was run: (§4)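 Leukemia cells (L1210 ATCC CCL 219, CCRF-CEM ATCC CCL 119, HL-60 ATCC CCL 240) grown in 24-well plates in RPMI 1640 with fetal calf serum. Growth assessed 72 h after drug addition. Viability measured by XTT spectrophotometric assay; potency given as IC50.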

Trichosporon beigelii [7] = assay: Antifungal activity against Trichosporon beigelii 1188 after 24 hrs by microdilution method; type: functional; details: Trichosporon beigelii, 1188, 24 h; how it was run: as §1
Candida albicans [8] = assay: Antifungal activity against Candida albicans ATCC 90028 after 48 hrs by microdilution method; type: functional; details: ATCC 90028, 48 h; how it was run: as §1
Nakaseomyces glabratus [9] = assay: Antifungal activity against Candida glabrata 20/I after 24 hrs by microdilution method; type: functional; how it was run: as §1
CCRF-CEM = assay: Cytostatic activity against human CCRF-CEM cells after 72 hrs by XTT assay; type: functional, cell-based; details: for IC50: ccrf-cem; how it was run: as §4
Pichia kudriavzevii [10] = assay: Antifungal activity against Candida krusei ATCC 6258 after 24 hrs by microdilution method; type: functional; details: ATCC 6258, 24 h; how it was run: as §1
Candida albicans [11] = assay: Antifungal activity against Candida albicans ATCC 90028 after 24 hrs by microdilution method; type: functional; details: ATCC 90028, 24 h; how it was run: as §1
Aspergillus fumigatus [12] = assay: Antifungal activity against Aspergillus fumigatus 231 after 24 hrs by microdilution method; type: functional; details: Aspergillus fumigatus, 231, 24 h; how it was run: as §2
HeLa S3 = assay: Cytostatic activity against human HeLaS3 cells after 48 hrs by XTT assay; details: for IC50: hela s3
Candida parapsilosis [13] = assay: Antifungal activity against Candida parapsilosis ATCC 22019 after 48 hrs by microdilution method; type: functional; details: Lodderomyces parapsilosis, ATCC 22019, 48 h; how it was run: as §1
Candida albicans [14] = assay: Antifungal activity against Candida albicans ATCC 44859 after 24 hrs by microdilution method; type: functional; details: ATCC 44859, 24 h; how it was run: as §1
Trichosporon beigelii [15] = assay: Antifungal activity against Trichosporon beigelii 1188 after 48 hrs by microdilution method; type: functional; details: Trichosporon beigelii, 1188, 48 h; how it was run: as §1
[16] = system: Trichophyton mentagrophytes; assay: Antifungal activity against Trichophyton mentagrophytes 445 after 120 hrs by microdilution method; type: functional; details: Trichophyton mentagrophytes, 445, 120 h; how it was run: as §3
Pichia kudriavzevii [17] = assay: Antifungal activity against Candida krusei ATCC 6258 after 48 hrs by microdilution method; type: functional; details: ATCC 6258, 48 h; how it was run: as §1
Clavispora lusitaniae [18] = assay: Antifungal activity against Candida lusitaniae 2446/I after 48 hrs by microdilution method; type: functional; how it was run: as §1
Aspergillus fumigatus [19] = assay: Antifungal activity against Aspergillus fumigatus 231 after 48 hrs by microdilution method; type: functional; details: Aspergillus fumigatus, 231, 48 h; how it was run: as §2
Clavispora lusitaniae [20] = assay: Antifungal activity against Candida lusitaniae 2446/I after 24 hrs by microdilution method; type: functional; how it was run: as §1
L1210 = assay: Cytostatic activity against mouse L1210 cells after 72 hrs by XTT assay; type: functional, cell-based; details: l1210; how it was run: as §4
Pichia kudriavzevii [21] = assay: Antifungal activity against Candida krusei E28 after 24 hrs by microdilution method; type: functional; details: E28, 24 h; how it was run: as §1
Candida tropicalis [22] = assay: Antifungal activity against Candida tropicalis 156 after 48 hrs by microdilution method; type: functional; details: Candida tropicalis, 156, 48 h; how it was run: as §1
Candida tropicalis [23] = assay: Antifungal activity against Candida tropicalis 156 after 24 hrs by microdilution method; type: functional; details: Candida tropicalis, 156, 24 h; how it was run: as §1
Nakaseomyces glabratus [24] = assay: Antifungal activity against Candida glabrata 20/I after 48 hrs by microdilution method; type: functional; how it was run: as §1

Compound | MIC80 (Pichia kudriavzevii [1]) | MIC80 (Lichtheimia corymbifera [2]) | MIC80 (Candida parapsilosis [3]) | MIC80 (Lichtheimia corymbifera [4]) | MIC80 [5] | MIC80 (Candida albicans [6]) | IC50 (HL-60) | MIC80 (Trichosporon beigelii [7]) | MIC80 (Candida albicans [8]) | MIC80 (Nakaseomyces glabratus [9]) | MIC80 (Pichia kudriavzevii [10]) | MIC80 (Candida albicans [11]) | MIC80 (Aspergillus fumigatus [12]) | MIC80 (Candida parapsilosis [13]) | MIC80 (Candida albicans [14]) | MIC80 (Trichosporon beigelii [15]) | MIC80 [16] | MIC80 (Pichia kudriavzevii [17]) | MIC80 (Clavispora lusitaniae [18]) | MIC80 (Aspergillus fumigatus [19]) | also measured
O=C1O/C(=C\CCCO)C=C1c1ccc(Br)cc1 | > 500 µM | 62.5 µM (≈ 19.3 µg/mL) | > 500 µM | 62.5 µM (≈ 19.3 µg/mL) | 62.5 µM (≈ 19.3 µg/mL) | 125 µM (≈ 38.6 µg/mL) | Not Active | > 500 µM | > 500 µM | > 500 µM | > 500 µM | > 500 µM | > 500 µM | > 500 µM | 62.5 µM (≈ 19.3 µg/mL) | > 500 µM | 62.5 µM (≈ 19.3 µg/mL) | > 500 µM | > 500 µM | > 500 µM | IC50 (CCRF-CEM): Not Active; IC50 (HeLa S3): Not Active; MIC80 (Clavispora lusitaniae [20]): > 500 µM; IC50 (L1210): Not Active; MIC80 (Pichia kudriavzevii [21]): > 500 µM; MIC80 (Candida tropicalis [22]): > 500 µM; MIC80 (Candida tropicalis [23]): > 500 µM; MIC80 (Nakaseomyces glabratus [24]): > 500 µM
COC(=O)/C=C1\C=C(c2ccc(Br)cc2)C(=O)O1 | > 125 µM | > 125 µM | > 125 µM | > 125 µM | > 125 µM | > 125 µM | Not Active | > 125 µM | > 125 µM | > 125 µM | > 125 µM | > 125 µM | > 125 µM | > 125 µM | > 125 µM | > 125 µM | > 125 µM | > 125 µM | > 125 µM | > 125 µM | IC50 (CCRF-CEM): Not Active; IC50 (HeLa S3): Not Active; MIC80 (Clavispora lusitaniae [20]): > 125 µM; IC50 (L1210): Not Active; MIC80 (Pichia kudriavzevii [21]): > 125 µM; MIC80 (Candida tropicalis [22]): > 125 µM; MIC80 (Candida tropicalis [23]): > 125 µM; MIC80 (Nakaseomyces glabratus [24]): > 125 µM
CC(=O)OC/C=C1/C=C(c2ccc(Br)cc2)C(=O)O1 | 62.5 µM (≈ 20.2 µg/mL) | 31.2 µM (≈ 10.1 µg/mL) | 31.2 µM (≈ 10.1 µg/mL) | 31.2 µM (≈ 10.1 µg/mL) | 7.81 µM (≈ 2.52 µg/mL) | 31.2 µM (≈ 10.1 µg/mL) | Not Active | 31.2 µM (≈ 10.1 µg/mL) | 62.5 µM (≈ 20.2 µg/mL) | 31.2 µM (≈ 10.1 µg/mL) | 7.81 µM (≈ 2.52 µg/mL) | 31.2 µM (≈ 10.1 µg/mL) | 15.6 µM (≈ 5.05 µg/mL) | 62.5 µM (≈ 20.2 µg/mL) | 7.81 µM (≈ 2.52 µg/mL) | 31.2 µM (≈ 10.1 µg/mL) | 15.6 µM (≈ 5.05 µg/mL) | 62.5 µM (≈ 20.2 µg/mL) | 125 µM (≈ 40.4 µg/mL) | 31.2 µM (≈ 10.1 µg/mL) | pIC50 (CCRF-CEM; Homo sapiens, CCRF-CEM, 72 h, read-out: IC50): 5.36; pIC50 (HeLa S3; Homo sapiens, HeLa S3, 48 h, read-out: IC50): 5.38; MIC80 (Clavispora lusitaniae [20]): 62.5 µM (≈ 20.2 µg/mL); IC50 (L1210): Not Active; MIC80 (Pichia kudriavzevii [21]): 62.5 µM (≈ 20.2 µg/mL); MIC80 (Candida tropicalis [22]): 125 µM (≈ 40.4 µg/mL); MIC80 (Candida tropicalis [23]): 31.2 µM (≈ 10.1 µg/mL); MIC80 (Nakaseomyces glabratus [24]): 62.5 µM (≈ 20.2 µg/mL)

Second part, led by results:

MIC80 (Pichia kudriavzevii [1]) | MIC80 (Lichtheimia corymbifera [2]) | MIC80 (Candida parapsilosis [3]) | MIC80 (Lichtheimia corymbifera [4]) | MIC80 [5] | MIC80 (Candida albicans [6]) | IC50 (HL-60) | MIC80 (Trichosporon beigelii [7]) | MIC80 (Candida albicans [8]) | MIC80 (Nakaseomyces glabratus [9]) | MIC80 (Pichia kudriavzevii [10]) | MIC80 (Candida albicans [11]) | MIC80 (Aspergillus fumigatus [12]) | MIC80 (Candida parapsilosis [13]) | MIC80 (Candida albicans [14]) | MIC80 (Trichosporon beigelii [15]) | MIC80 [16] | MIC80 (Pichia kudriavzevii [17]) | MIC80 (Clavispora lusitaniae [18]) | MIC80 (Aspergillus fumigatus [19]) | Compound | also measured
500 µM (≈ 120 µg/mL) | 500 µM (≈ 120 µg/mL) | 250 µM (≈ 59.8 µg/mL) | 500 µM (≈ 120 µg/mL) | 250 µM (≈ 59.8 µg/mL) | 250 µM (≈ 59.8 µg/mL) | Not Active | 250 µM (≈ 59.8 µg/mL) | 500 µM (≈ 120 µg/mL) | 500 µM (≈ 120 µg/mL) | 250 µM (≈ 59.8 µg/mL) | 500 µM (≈ 120 µg/mL) | 250 µM (≈ 59.8 µg/mL) | 500 µM (≈ 120 µg/mL) | 250 µM (≈ 59.8 µg/mL) | 500 µM (≈ 120 µg/mL) | 250 µM (≈ 59.8 µg/mL) | 500 µM (≈ 120 µg/mL) | 500 µM (≈ 120 µg/mL) | 500 µM (≈ 120 µg/mL) | O=C1OCC=C1c1ccc(Br)cc1 | IC50 (CCRF-CEM): Not Active; IC50 (HeLa S3): Not Active; MIC80 (Clavispora lusitaniae [20]): 500 µM (≈ 120 µg/mL); IC50 (L1210): Not Active; MIC80 (Pichia kudriavzevii [21]): 250 µM (≈ 59.8 µg/mL); MIC80 (Candida tropicalis [22]): 500 µM (≈ 120 µg/mL); MIC80 (Candida tropicalis [23]): 250 µM (≈ 59.8 µg/mL); MIC80 (Nakaseomyces glabratus [24]): 500 µM (≈ 120 µg/mL)
> 500 µM | > 500 µM | > 500 µM | > 500 µM | > 500 µM | > 500 µM | Not Active | > 500 µM | > 500 µM | > 500 µM | > 500 µM | > 500 µM | > 500 µM | > 500 µM | > 500 µM | > 500 µM | > 500 µM | > 500 µM | > 500 µM | > 500 µM | O=C1O/C(=C\COC(=O)c2ccccc2)C=C1c1ccc(Br)cc1 | IC50 (CCRF-CEM): Not Active; IC50 (HeLa S3): Not Active; MIC80 (Clavispora lusitaniae [20]): > 500 µM; IC50 (L1210): Not Active; MIC80 (Pichia kudriavzevii [21]): > 500 µM; MIC80 (Candida tropicalis [22]): > 500 µM; MIC80 (Candida tropicalis [23]): > 500 µM; MIC80 (Nakaseomyces glabratus [24]): > 500 µM
